Results taken from ChEMBL document CHEMBL1811848 (Bioorg Med Chem Lett, 2011).

How the values were obtained:
Rattus norvegicus [1] = assay: Toxicity in male Wistar rat assessed as urea level at 3 mg/kg, po measured after 28 days (reference value: 30.52 +/- 0.79 mg/dl); assay type: organism-based; parameters: dose 3 mg/kg, route oral; details: in vivo, 672 h
Mus musculus [2] = assay: Antihyperglycemic activity in db/db mouse assessed as reduction in plasma glucose level at 0.1 mg/kg, po; assay type: functional; parameters: scale not given: the % may be the effect or the level left
Rattus norvegicus [3] = assay: Toxicity in female Wistar rat assessed as urea level at 30 mg/kg, po measured after 28 days (reference value: 33.05 +/- 2.02 mg/dl); assay type: organism-based; parameters: dose 30 mg/kg, route oral; details: in vivo, 672 h
Rattus norvegicus [4] = assay: Toxicity in male Wistar rat assessed as spleen to body weight ratio at 30 mg/kg, po measured after 28 days (reference value: 0.215 +/- 0.007); assay type: organism-based; parameters: dose 30 mg/kg, route oral; details: in vivo, 672 h
Rattus norvegicus [5] = assay: Toxicity in female Wistar rat assessed as SGPT level at 30 mg/kg, po measured after 28 days (reference value: 30.44 +/- 1.59 U/L); assay type: organism-based; parameters: dose 30 mg/kg, route oral; details: in vivo, 672 h
Rattus norvegicus [6] = assay: Toxicity in female Wistar rat assessed as thymus to body weight ratio at 30 mg/kg, po measured after 28 days (reference value: 0.094 +/- 0.01); assay type: organism-based; parameters: dose 30 mg/kg, route oral; details: in vivo, 672 h
Rattus norvegicus [7] = assay: Toxicity in male Wistar rat assessed as kidney to body weight ratio at 3 mg/kg, po measured after 28 days (reference value: 0.745 +/- 0.012); assay type: organism-based; parameters: dose 3 mg/kg, route oral; details: in vivo, 672 h
[8] = target: T1, Peroxisome proliferator-activated receptor gamma (Homo sapiens) (UniProt P37231); assay: Transactivation of human PPARgamma expressed in human HepG2 cells co-transfected with PPRE3-TK-Luc by luciferase reporter gene assay relative to Rosiglitazone; assay type: cell-based
T1 sequence (whole entry): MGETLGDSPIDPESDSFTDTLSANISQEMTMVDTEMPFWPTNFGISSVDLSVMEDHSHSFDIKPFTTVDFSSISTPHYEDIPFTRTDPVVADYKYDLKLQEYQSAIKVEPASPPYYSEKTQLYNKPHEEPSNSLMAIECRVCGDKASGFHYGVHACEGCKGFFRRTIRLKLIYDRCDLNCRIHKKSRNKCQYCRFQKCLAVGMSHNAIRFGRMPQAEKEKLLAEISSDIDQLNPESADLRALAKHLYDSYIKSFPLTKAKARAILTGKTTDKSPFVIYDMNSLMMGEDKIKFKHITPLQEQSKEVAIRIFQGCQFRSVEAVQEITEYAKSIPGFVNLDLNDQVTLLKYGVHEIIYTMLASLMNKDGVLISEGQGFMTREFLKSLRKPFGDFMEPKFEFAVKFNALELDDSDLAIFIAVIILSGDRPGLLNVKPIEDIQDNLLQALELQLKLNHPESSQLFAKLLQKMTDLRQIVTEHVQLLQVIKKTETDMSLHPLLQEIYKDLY
Summary of the method: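 Same HepG2 hPPARα or hPPARγ / PPRE3-TK-luc luciferase transactivation assay. Efficacy expressed as percent of maximal response, normalized to 100% for the reference agonist: WY-14643 for α, rosiglitazone for γ.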

Mus musculus [9] = assay: Antihyperglycemic activity in db/db mouse assessed as reduction in plasma glucose level at 1 mg/kg, po; assay type: functional; parameters: scale not given: the % may be the effect or the level left
Rattus norvegicus [10] = assay: Toxicity in female Wistar rat assessed as change in body weight at 3 mg/kg, po measured after 28 days relative to control; assay type: organism-based; parameters: dose 3 mg/kg, route oral; details: in vivo, 672 h
Summary of the method: (§1)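 Wistar rats received 3 or 30 mg/kg orally for 28 days. Body weight was recorded weekly, and the % change in body weight over the study is tabulated.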

Rattus norvegicus [11] = assay: Toxicity in female Wistar rat assessed as kidney to body weight ratio at 3 mg/kg, po measured after 28 days (reference value: 0.733 +/- 0.007); assay type: organism-based; parameters: dose 3 mg/kg, route oral; details: in vivo, 672 h
Rattus norvegicus [12] = assay: Toxicity in female Wistar rat assessed as ALP level at 30 mg/kg, po measured after 28 days (reference value: 172.38 +/- 7.18 U/L); details: in vivo, 672 h
[13] = Cmax in fasting Wistar rat at 30 mg/kg, po; assay type: ADME, organism-based; parameters: dose 30 mg/kg, route oral; details: in vivo
Summary of the method: (§2)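 Fasted male Wistar rats received one oral dose of 30 mg/kg. Plasma Cmax, T1/2 and Tmax are reported as mean ± SD of n = 3.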

Mus musculus [14] = organism: Mus musculus; assay: Hypolipidemic activity in db/db mouse assessed as reduction in triglyceride level; assay type: functional
Rattus norvegicus [15] = assay: Toxicity in male Wistar rat assessed as liver to body weight ratio at 3 mg/kg, po measured after 28 days (reference value: 3.257 +/- 0.067); assay type: organism-based; parameters: dose 3 mg/kg, route oral; details: in vivo, 672 h
Mus musculus [16] = assay: Hypolipidemic activity in db/db mouse assessed as reduction in triglyceride level at 0.03 mg/kg, po; assay type: functional; parameters: scale not given: the % may be the effect or the level left
Rattus norvegicus [17] = assay: Toxicity in female Wistar rat assessed as thymus to body weight ratio at 3 mg/kg, po measured after 28 days (reference value: 0.094 +/-0.01); assay type: organism-based; parameters: dose 3 mg/kg, route oral; details: in vivo, 672 h
Mus musculus [18] = assay: Hypolipidemic activity in db/db mouse assessed as reduction in triglyceride level at 0.3 mg/kg, po; assay type: functional; parameters: scale not given: the % may be the effect or the level left
[19] = Tmax in fasting Wistar rat at 30 mg/kg, po; assay type: ADME, organism-based; parameters: dose 30 mg/kg, route oral; details: in vivo; summary of the method: as §2
Rattus norvegicus [20] = assay: Toxicity in male Wistar rat assessed as SGPT level at 30 mg/kg, po measured after 28 days (reference value: 34.24 +/- 2.13 U/L); assay type: organism-based; parameters: dose 30 mg/kg, route oral; details: in vivo, 672 h
Rattus norvegicus [21] = assay: Toxicity in male Wistar rat assessed as testes to body weight ratio at 3 mg/kg, po measured after 28 days (reference value: 1.075 +/-1 0.106); assay type: organism-based, Testis; parameters: dose 3 mg/kg, route oral; details: in vivo, 672 h
Rattus norvegicus [22] = assay: Toxicity in female Wistar rat assessed as ovary to body weight ratio at 3 mg/kg, po measured after 28 days (reference value: 0.039 +/- 0.005); assay type: organism-based, Female gonad; parameters: dose 3 mg/kg, route oral; details: in vivo, 672 h
Rattus norvegicus [23] = assay: Toxicity in female Wistar rat assessed as adrenal to body weight ratio at 3 mg/kg, po measured after 28 days (reference value: 0.028 +/- 0.001); assay type: organism-based; parameters: dose 3 mg/kg, route oral; details: in vivo, 672 h
Rattus norvegicus [24] = assay: Toxicity in female Wistar rat assessed as SGOT level at 30 mg/kg, po measured after 28 days (reference value: 155.70 +/- 6.56 U/L); assay type: organism-based; parameters: dose 30 mg/kg, route oral; details: in vivo, 672 h
Rattus norvegicus [25] = assay: Toxicity in male Wistar rat assessed as hemoglobin level at 3 mg/kg, po measured after 28 days (reference value: 13.66 +/- 0.23 g/dl); assay type: organism-based; parameters: dose 3 mg/kg, route oral; details: in vivo, 672 h
Rattus norvegicus [26] = assay: Toxicity in female Wistar rat assessed as change in body weight at 30 mg/kg, po measured after 28 days relative to control; assay type: organism-based; parameters: dose 30 mg/kg, route oral; details: in vivo, 672 h; summary of the method: as §1
Rattus norvegicus [27] = assay: Toxicity in male Wistar rat assessed as testes to body weight ratio at 30 mg/kg, po measured after 28 days (reference value: 1.075 +/- 0.106); assay type: organism-based, Testis; parameters: dose 30 mg/kg, route oral; details: in vivo, 672 h
Rattus norvegicus [28] = assay: Toxicity in female Wistar rat assessed as creatinine level at 3 mg/kg, po measured after 28 days (reference value: 0.42 +/- 0.04 mg/dl); assay type: organism-based; parameters: dose 3 mg/kg, route oral; details: in vivo, 672 h
Rattus norvegicus [29] = assay: Toxicity in male Wistar rat assessed as glucose level at 30 mg/kg, po measured after 28 days (reference value: 70 +/- 3.49 mg/dl); assay type: organism-based; parameters: dose 30 mg/kg, route oral; details: in vivo, 672 h

Work on CCO[C@@H](Cc1ccc(OCCc2nc(-c3ccc(C)s3)oc2C)cc1)C(=O)O yielded an Activity (Rattus norvegicus [1]) of 31.24 mg/dL, an Activity (Mus musculus [2]) of 51.7% and an Activity (Rattus norvegicus [3]) of 37.39 mg/dL. The Ratio (Rattus norvegicus [4]) was 0.252, the Activity (Rattus norvegicus [5]) was 35.21 U/L and the Ratio (Rattus norvegicus [6]) was 0.066. It also gave a Ratio (Rattus norvegicus [7]) of 0.807, an Emax [8] of 165% and an Activity (Mus musculus [9]) of 59.7%. It also gave an Activity (Rattus norvegicus [10]) of 21.77%, a Ratio (Rattus norvegicus [11]) of 0.804 and an Activity (Rattus norvegicus [12]) of 248.38 U/L. For the same compound, the Cmax [13] was 91.7 µg/mL, the ED50 (Mus musculus [14]) was 0.0188 mg/kg and the Ratio (Rattus norvegicus [15]) was 7.505. The Activity (Mus musculus [16]) was 25.9%, the Ratio (Rattus norvegicus [17]) was 0.101 and the Activity (Mus musculus [18]) was 51.8%. The Tmax [19] was 40 min, the Activity (Rattus norvegicus [20]) was 33.03 U/L and the Ratio (Rattus norvegicus [21]) was 1.152. For the same compound, the Ratio (Rattus norvegicus [22]) was 0.02, the Ratio (Rattus norvegicus [23]) was 0.02 and the Activity (Rattus norvegicus [24]) was 224 U/L. It also gave an Activity (Rattus norvegicus [25]) of 12.2 g/dL, an Activity (Rattus norvegicus [26]) of 21.71% and a Ratio (Rattus norvegicus [27]) of 1.356. For the same compound, the Activity (Rattus norvegicus [28]) was 0.36 mg/dL and the Activity (Rattus norvegicus [29]) was 83.28 mg/dL.
